# Results taken from ChEMBL document CHEMBL3739387, “Discovery and SAR of Novel and Selective Inhibitors of Urokinase Plasminogen Activator (uPA) with an Imidazo[1,2-a]pyridine Scaffold” (J Med Chem, 2015).
# pIC50: −log10 of the molar value. Calls of active or inactive are those of the source. No cut-off for these calls is given here.
# Legend:
# Plasma kallikrein [1] = biological target: T1, Plasma kallikrein (Homo sapiens, UniProt P03952); experiment: Inhibition of human plasma kallikrein using D-Pro-Phe-Arg-pNA-2HCl as substrate measured for 5 mins by spectrophotometric assay; type: cell-free
# Summary of the method: (§1)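 Human plasma kallikrein, chromogenic substrate CS-31(02) (Km 269 μM) at 269 μM in assay. 50 mM HEPES at pH 7.4. Absorbance at 405 nm over 5 min at 37 °C, duplicates.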
# Coagulation factor VII = biological target: T2, Coagulation factor VII (Homo sapiens, UniProt P08709); experiment: Inhibition of purified human factor 7a using MeSO2-Cha-Abu-Arg-pNA as substrate measured for 5 mins by spectrophotometric assay
# T2 sequence (P08709 whole entry): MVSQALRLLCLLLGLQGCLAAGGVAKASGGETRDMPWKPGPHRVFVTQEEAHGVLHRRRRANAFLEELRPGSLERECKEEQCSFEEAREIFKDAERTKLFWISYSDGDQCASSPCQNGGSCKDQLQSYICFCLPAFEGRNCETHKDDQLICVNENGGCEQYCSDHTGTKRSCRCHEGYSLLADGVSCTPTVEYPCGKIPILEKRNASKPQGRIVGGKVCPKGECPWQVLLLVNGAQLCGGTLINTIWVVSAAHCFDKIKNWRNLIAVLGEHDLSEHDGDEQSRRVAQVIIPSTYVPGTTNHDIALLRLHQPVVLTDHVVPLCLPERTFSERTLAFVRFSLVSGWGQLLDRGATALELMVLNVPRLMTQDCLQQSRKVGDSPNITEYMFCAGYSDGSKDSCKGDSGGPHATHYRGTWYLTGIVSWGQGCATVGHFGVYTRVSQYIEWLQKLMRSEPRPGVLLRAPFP
# Summary of the method: (§2)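 Purified human plasma FVIIa with tissue factor (Innovin) present. MeSO2-Cha-Abu-Arg-pNA at 800 μM in assay. Buffer 50 mM HEPES pH 7.5, 100 mM NaCl, 5 mM CaCl2, 0.1% BSA.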
# [2] = biological target: T3, Urokinase-type plasminogen activator (Homo sapiens, UniProt P00749); experiment: Inhibition of human uPA using pyro-Glu-Gly-Arg-pNA as substrate assessed as para-nitroaniline release from substrate measured for 5 mins by spectrophotometric assay
# Bos taurus = species: Bos taurus; experiment: Inhibition of bovine pancreatic trypsin using Na-benzoyl-D,L-Arg-pNA-HCl as substrate at 100 uM measured for 5 mins by spectrophotometric assay
# Homo sapiens [3] = species: Homo sapiens; experiment: Selectivity index, ratio of IC50 for recombinant human tPA to IC50 for human uPA
# [4] = Inhibition of bovine pancreatic trypsin using Nalpha-benzoyl-D,L-Arg-pNA-HCl as substrate measured for 5 mins by spectrophotometric assay; design: species or system Bos taurus
# [5] = biological target: T4, Coagulation factor VII (Homo sapiens) (UniProt P08709); experiment: Inhibition of purified human factor 7a using MeSO2-Cha-Abu-Arg-pNA as substrate at 100 uM measured for 5 mins by spectrophotometric assay; summary of the method: as §2
# T4 sequence (whole entry): T2 sequence (P08709 whole entry)
# Plasminogen [6] = biological target: T5, Plasminogen (Homo sapiens, UniProt P00747); experiment: Inhibition of human plasma plasmin using pyroGlu-Pro-Arg-pNA-HCl as substrate at 100 uM measured for 5 mins by spectrophotometric assay; type: cell-free
# Summary of the method: (§3)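 Plasmin purified from human plasma. Substrate pyroGlu-Pro-Arg-pNA (CS-21(66), Km 400 μM) at 400 μM in assay. HEPES pH 7.0, 37 °C, absorbance at 405 nm followed for 5 min, duplicates.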
# Homo sapiens [7] = species: Homo sapiens; experiment: Selectivity index, ratio of IC50 for human plasma plasmin to IC50 for human uPA
# Homo sapiens [8] = species: Homo sapiens; experiment: Selectivity index, ratio of IC50 for human plasma kallikrein to IC50 for human uPA
# Homo sapiens [9] = species: Homo sapiens; experiment: Selectivity index, ratio of IC50 for purified human factor 10a to IC50 for human uPA
# Plasma kallikrein [10] = biological target: T1, Plasma kallikrein; experiment: Inhibition of human plasma kallikrein using D-Pro-Phe-Arg-pNA-2HCl as substrate at 100 uM measured for 5 mins by spectrophotometric assay; type: cell-free; summary of the method: as §1
# [11] = biological target: T3, Urokinase-type plasminogen activator; experiment: Reversible inhibition of human uPA using pyro-Glu-Gly-Arg-pNA as substrate assessed as para-nitroaniline release from substrate measured for 5 mins by spectrophotometry based enzyme kinetics assay
# Plasminogen [12] = biological target: T5, Plasminogen; experiment: Inhibition of human plasma plasmin using pyroGlu-Pro-Arg-pNA-HCl as substrate measured for 5 mins by spectrophotometric assay; type: cell-free; summary of the method: as §3
# Homo sapiens [13] = species: Homo sapiens; experiment: Selectivity index, ratio of IC50 for purified human factor 7a to IC50 for human uPA
# Prothrombin [14] = biological target: T6, Prothrombin (Homo sapiens, UniProt P00734); experiment: Inhibition of human plasma thrombin using pyroGlu-Pro-Arg-pNA-HCl as substrate measured for 5 mins by spectrophotometric assay; type: cell-free
# Summary of the method: (§4)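 Thrombin from human plasma with pyroGlu-Pro-Arg-pNA (CS-21(66), Km 400 μM) at 415 μM in assay. 50 mM HEPES pH 8.2. pNA release at 405 nm over 5 min at 37 °C, in duplicate.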
# Homo sapiens [15] = species: Homo sapiens; experiment: Selectivity index, ratio of IC50 for human plasma thrombin to IC50 for human uPA
# [16] = biological target: T3, Urokinase-type plasminogen activator; experiment: Slow dissociating inhibition of human uPA using pyro-Glu-Gly-Arg-pNA as substrate assessed as para-nitroaniline release from substrate measured for 5 mins by spectrophotometry based enzyme kinetics assay
# Prothrombin [17] = biological target: T6, Prothrombin; experiment: Inhibition of human plasma thrombin using pyroGlu-Pro-Arg-pNA-HCl as substrate at 100 uM measured for 5 mins by spectrophotometric assay; type: cell-free; summary of the method: as §4
# [18] = biological target: T7, Tissue-type plasminogen activator (Homo sapiens, UniProt P00750); experiment: Inhibition of recombinant human tPA using H-D-Ile-Pro-L-Arg-pNA-2HCl as substrate at 100 uM measured for 5 mins by spectrophotometric assay
# Target sequence in this assay (P00750 36-562 limits assumed): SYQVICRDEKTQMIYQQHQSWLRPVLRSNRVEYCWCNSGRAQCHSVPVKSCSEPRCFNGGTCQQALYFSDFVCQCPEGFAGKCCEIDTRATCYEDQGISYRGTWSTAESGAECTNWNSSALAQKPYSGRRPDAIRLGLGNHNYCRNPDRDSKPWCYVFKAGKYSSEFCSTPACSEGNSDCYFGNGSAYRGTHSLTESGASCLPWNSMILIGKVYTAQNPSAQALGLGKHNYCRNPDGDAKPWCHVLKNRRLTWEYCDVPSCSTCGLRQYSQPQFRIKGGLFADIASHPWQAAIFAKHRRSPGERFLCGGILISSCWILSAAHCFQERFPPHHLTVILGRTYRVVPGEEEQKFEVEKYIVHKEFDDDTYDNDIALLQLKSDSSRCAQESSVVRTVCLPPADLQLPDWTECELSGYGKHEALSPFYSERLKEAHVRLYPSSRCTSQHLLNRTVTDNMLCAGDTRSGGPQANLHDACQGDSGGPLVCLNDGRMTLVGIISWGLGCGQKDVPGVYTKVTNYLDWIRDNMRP
# Coagulation factor X [19] = biological target: T8, Coagulation factor X (Homo sapiens, UniProt P00742); experiment: Inhibition of purified human factor 10a using Suc-Ile-Glu(gammaPip)-GlyArg-pNa-HCl as substrate measured for 5 mins by spectrophotometric assay
# Summary of the method: (§5)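 Purified human factor Xa, substrate Suc-Ile-Glu(γPip)-Gly-Arg-pNA (CS-11(32)) at 411 μM in assay. HEPES pH 8.2. Read at 405 nm for 5 min at 37 °C, duplicate wells.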
# [20] = biological target: T3, Urokinase-type plasminogen activator; experiment: Tight binding inhibition of human uPA using pyro-Glu-Gly-Arg-pNA as substrate assessed as para-nitroaniline release from substrate measured for 5 mins by spectrophotometry based enzyme kinetics assay
# Coagulation factor X [21] = biological target: T8, Coagulation factor X; experiment: Inhibition of purified human factor 10a using Suc-Ile-Glu(yPip)-GlyArg-pNa-HCl as substrate at 100 uM measured for 5 mins by spectrophotometric assay; summary of the method: as §5
# [22] = Selectivity index, ratio of IC50 for bovine pancreatic trypsin to IC50 for human uPA
# [23] = biological target: T7, Tissue-type plasminogen activator; experiment: Inhibition of recombinant human tPA using H-D-Ile-Pro-L-Arg-pNA-2HCl as substrate measured for 5 mins by spectrophotometric assay
# Target sequence in this assay (P00750 whole entry): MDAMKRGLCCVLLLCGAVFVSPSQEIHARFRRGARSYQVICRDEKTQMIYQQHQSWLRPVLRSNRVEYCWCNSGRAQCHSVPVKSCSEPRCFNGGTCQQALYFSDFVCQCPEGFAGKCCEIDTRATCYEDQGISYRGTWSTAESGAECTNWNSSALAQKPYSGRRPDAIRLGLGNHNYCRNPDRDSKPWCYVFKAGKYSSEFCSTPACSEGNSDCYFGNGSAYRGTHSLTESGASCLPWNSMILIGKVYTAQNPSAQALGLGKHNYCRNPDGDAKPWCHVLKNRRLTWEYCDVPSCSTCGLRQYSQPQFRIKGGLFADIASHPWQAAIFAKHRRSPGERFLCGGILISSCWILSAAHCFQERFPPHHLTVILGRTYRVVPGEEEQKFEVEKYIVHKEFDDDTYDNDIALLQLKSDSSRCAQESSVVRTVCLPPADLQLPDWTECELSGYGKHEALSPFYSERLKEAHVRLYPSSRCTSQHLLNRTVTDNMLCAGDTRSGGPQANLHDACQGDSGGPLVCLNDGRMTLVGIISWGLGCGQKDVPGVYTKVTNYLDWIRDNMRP
# T1 sequence (P03952 20-390 limits assumed): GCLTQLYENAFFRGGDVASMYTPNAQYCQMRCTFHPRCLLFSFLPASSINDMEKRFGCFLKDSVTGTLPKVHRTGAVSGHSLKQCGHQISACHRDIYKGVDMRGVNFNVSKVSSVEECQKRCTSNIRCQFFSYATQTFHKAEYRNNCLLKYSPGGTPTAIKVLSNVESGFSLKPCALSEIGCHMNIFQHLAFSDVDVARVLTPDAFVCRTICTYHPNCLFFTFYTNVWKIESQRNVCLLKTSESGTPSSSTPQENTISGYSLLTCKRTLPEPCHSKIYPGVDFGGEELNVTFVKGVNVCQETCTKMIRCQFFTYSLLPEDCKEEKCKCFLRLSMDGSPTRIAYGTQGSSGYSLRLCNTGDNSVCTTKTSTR
# T1 sequence (P03952 391-638 limits assumed): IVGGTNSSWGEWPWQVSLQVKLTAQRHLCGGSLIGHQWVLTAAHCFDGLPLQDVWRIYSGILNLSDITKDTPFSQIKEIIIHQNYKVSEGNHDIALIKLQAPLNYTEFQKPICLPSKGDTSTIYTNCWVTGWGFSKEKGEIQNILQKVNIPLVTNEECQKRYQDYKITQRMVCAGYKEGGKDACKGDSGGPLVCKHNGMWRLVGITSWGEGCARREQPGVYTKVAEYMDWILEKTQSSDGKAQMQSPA
# T5 sequence (P00747 97-580 limits assumed): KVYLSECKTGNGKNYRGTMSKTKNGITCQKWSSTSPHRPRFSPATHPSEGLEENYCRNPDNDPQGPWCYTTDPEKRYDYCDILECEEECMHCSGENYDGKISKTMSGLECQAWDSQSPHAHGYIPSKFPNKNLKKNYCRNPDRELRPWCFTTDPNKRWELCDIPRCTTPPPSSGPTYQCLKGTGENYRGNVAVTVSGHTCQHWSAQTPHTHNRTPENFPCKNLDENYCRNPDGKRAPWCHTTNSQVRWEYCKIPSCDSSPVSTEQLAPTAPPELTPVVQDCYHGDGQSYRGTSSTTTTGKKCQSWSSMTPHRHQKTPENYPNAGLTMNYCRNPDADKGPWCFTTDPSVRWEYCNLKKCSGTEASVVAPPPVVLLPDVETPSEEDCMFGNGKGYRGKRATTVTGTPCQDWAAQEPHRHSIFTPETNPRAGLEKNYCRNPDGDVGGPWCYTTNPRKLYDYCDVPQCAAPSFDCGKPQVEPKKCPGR
# T5 sequence (P00747 581-810 limits assumed): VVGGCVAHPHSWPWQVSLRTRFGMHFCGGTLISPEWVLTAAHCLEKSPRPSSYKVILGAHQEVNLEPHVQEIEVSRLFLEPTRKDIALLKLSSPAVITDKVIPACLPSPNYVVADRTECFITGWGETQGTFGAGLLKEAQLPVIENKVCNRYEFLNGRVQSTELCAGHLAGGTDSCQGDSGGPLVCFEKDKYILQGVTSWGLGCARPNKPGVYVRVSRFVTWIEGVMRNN
# T8 sequence (P00742 41-179 limits assumed): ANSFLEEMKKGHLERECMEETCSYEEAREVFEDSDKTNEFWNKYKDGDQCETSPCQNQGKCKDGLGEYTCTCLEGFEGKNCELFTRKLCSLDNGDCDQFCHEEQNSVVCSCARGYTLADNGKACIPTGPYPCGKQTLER
# T8 sequence (P00742 235-488 limits assumed): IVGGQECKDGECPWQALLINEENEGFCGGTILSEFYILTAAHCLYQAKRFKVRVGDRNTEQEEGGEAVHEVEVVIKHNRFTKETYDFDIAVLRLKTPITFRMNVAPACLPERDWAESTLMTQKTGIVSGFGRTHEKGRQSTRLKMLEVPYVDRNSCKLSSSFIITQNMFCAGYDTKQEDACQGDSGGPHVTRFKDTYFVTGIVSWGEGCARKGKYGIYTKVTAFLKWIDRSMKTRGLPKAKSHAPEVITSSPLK
compound,measurement,setting,value
CCCCNC(=O)c1ccn2c(NCc3ccc(NC(=N)N)cc3)cnc2c1,pIC50,Plasma kallikrein [1],< 4.00
same,pIC50,Coagulation factor VII,< 4.00
same,pIC50,[2],7.01
same,inhibition,Bos taurus,42.7%
same,Ratio IC50,Homo sapiens [3],> 1000
same,pIC50,[4],< 4.00
same,inhibition,[5],1.4%
same,inhibition,Plasminogen [6],13.6%
same,Ratio IC50,Homo sapiens [7],> 1000
same,Ratio IC50,Homo sapiens [8],> 1000
same,Ratio IC50,Homo sapiens [9],> 1000
same,inhibition,Plasma kallikrein [10],2.8%
same,inhibition,[11],Active
same,pIC50,Plasminogen [12],< 4.00
same,Ratio IC50,Homo sapiens [13],> 1000
same,pIC50,Prothrombin [14],< 4.00
same,Ratio IC50,Homo sapiens [15],> 1000
same,inhibition,[16],Active
same,inhibition,Prothrombin [17],19.2%
same,inhibition,[18],8%
same,pIC50,Coagulation factor X [19],< 4.00
same,inhibition,[20],Active
same,inhibition,Coagulation factor X [21],41.8%
same,Ratio IC50,[22],> 1000
same,pIC50,[23],< 4.00
